{"source": "ChEMBL document CHEMBL3352597", "about": "“Heck products of parthenolide and melampomagnolide-B as anticancer modulators that modify cell cycle progression” (Eur J Med Chem, 2014)", "key": {"Oocyte [1]": {"test_system": "Oocyte", "assay": "Induction of immature stage VI Xenopus oocyte maturation assessed as stimulation of progesterone-mediated maturation measured as germinal vesicle (nuclear) breakdown after overnight incubation", "type": "functional, cell-based", "conditions": "Xenopus laevis"}, "Oocyte [2]": {"test_system": "Oocyte", "assay": "Induction of immature stage VI Xenopus oocyte maturation assessed as spontaneous maturation measured as germinal vesicle (nuclear) breakdown at 100 uM after overnight incubation", "type": "functional, cell-based", "procedure,_shortened": "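Isolated Xenopus oocytes (20 per well) incubated overnight with compound in DMSO at 100 μM final, no progesterone. The next morning, GVBD is scored as a white spot at the animal pole. Rate is expressed relative to DMSO controls, where 2.0 means spontaneous maturation.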"}, "MCF7": {"test_system": "MCF7", "assay": "Anticancer activity against human MCF7 cells assessed as growth inhibition at 10^-5 M", "type": "functional", "conditions": "read-out: GI", "procedure,_shortened": "(§1)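 NCI-60 human tumour cell line panel screened at a single concentration of 10^-5 M; value is percent growth inhibition relative to untreated growth.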"}, "Xenopus [3]": {"test_system": "Xenopus", "assay": "Induction of progesterone-independent of MAPK activation in immature stage VI Xenopus oocyte by Western blot analysis", "procedure,_shortened": "(§2)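 Oocytes treated with DMSO or compound without progesterone, harvested when 50% of treated oocytes completed GVBD, sorted by GVBD status. Lysates run on 10% gel and blotted with phospho-MAPK Thr202/Tyr204 and phospho-Cdc2 Tyr15 antibodies (1:1000), with tubulin as loading control. MPF activation read as Cdc2 dephosphorylation.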"}, "K562": {"test_system": "K562", "assay": "Anticancer activity against human K562 cells assessed as growth inhibition at 10^-5 M", "type": "functional", "conditions": "read-out: GI", "procedure,_shortened": "as §1"}, "[4]": {"assay": "Anticancer activity against human PC3 cells assessed as growth inhibition at 10^-5 M", "type": "functional", "conditions": "PC-3, read-out: GI", "procedure,_shortened": "as §1"}, "Xenopus [5]": {"test_system": "Xenopus", "assay": "Induction of progesterone-independent of MPF activation in immature stage VI Xenopus oocyte by Western blot analysis", "procedure,_shortened": "as §2"}, "HL-60(TB)": {"test_system": "HL-60(TB)", "assay": "Anticancer activity against human HL-60(TB) cells assessed as growth inhibition at 10^-5 M", "type": "functional", "conditions": "read-out: GI", "procedure,_shortened": "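NCI 60 panel initial screen at a single concentration of 10^-5 M. Value is reported as percent growth inhibition of the cell line.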"}, "[6]": {"assay": "Anticancer activity against human RPMI8226 cells assessed as growth inhibition at 10^-5 M", "type": "functional", "conditions": "RPMI-8226, read-out: GI", "procedure,_shortened": "as §1"}, "[7]": {"assay": "Anticancer activity against human MOLT4 cells assessed as growth inhibition at 10^-5 M", "type": "functional", "conditions": "MOLT-4, read-out: GI", "procedure,_shortened": "as §1"}, "CCRF-CEM": {"test_system": "CCRF-CEM", "assay": "Anticancer activity against human CCRF-CEM cells assessed as growth inhibition at 10^-5 M", "type": "functional", "conditions": "read-out: GI", "procedure,_shortened": "as §1"}, "Xenopus [8]": {"test_system": "Xenopus", "assay": "Inhibition of MPF in immature stage VI Xenopus oocyte by Western blot analysis", "procedure,_shortened": "(§3)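 Oocytes pre-treated with DMSO or compound, stimulated with progesterone, and lysed at the time 50% of DMSO oocytes reached GVBD. Lysates analysed by 10% gel western blot with phospho-Cdc2 Tyr15 (inhibitory site) and phospho-MAPK antibodies (1:1000), tubulin 1:20,000. Membrane blocked in 1% BSA, 60 min, room temperature.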"}, "Xenopus [9]": {"test_system": "Xenopus", "assay": "Inhibition of Cyclin B/CDK in immature stage VI Xenopus oocyte by Western blot analysis", "procedure,_shortened": "as §3"}, "Oocyte [10]": {"test_system": "Oocyte", "assay": "Inhibition of immature stage VI Xenopus oocyte maturation assessed as inhibition of progesterone-mediated maturation measured as germinal vesicle (nuclear) breakdown at 100 uM after overnight incubation", "type": "functional, cell-based", "procedure,_shortened": "(§4)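 Oocytes (20 per well) pre-treated overnight with compound (100 μM final, DMSO) or DMSO vehicle, then stimulated with 2 μg/ml progesterone. GVBD (animal-pole white spot) scored at the time 50% of DMSO controls reach GVBD. Rate relative to control: 1.0 means no difference, above 1.0 acceleration, below 1.0 delay, 0.0 no maturation. Differences over 20% followed up.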"}, "Oocyte [11]": {"test_system": "Oocyte", "assay": "Inhibition of immature stage VI Xenopus oocyte maturation assessed as inhibition of progesterone-mediated maturation measured as germinal vesicle (nuclear) breakdown at 1 to 100 uM after overnight incubation", "type": "functional, cell-based"}, "Oocyte [12]": {"test_system": "Oocyte", "assay": "Inhibition of immature stage VI Xenopus oocyte maturation assessed as inhibition of progesterone-mediated maturation measured as germinal vesicle (nuclear) breakdown after overnight incubation", "type": "functional, cell-based", "conditions": "Xenopus laevis"}, "Oocyte [13]": {"test_system": "Oocyte", "assay": "Induction of immature stage VI Xenopus oocyte maturation assessed as stimulation of progesterone-mediated maturation measured as germinal vesicle (nuclear) breakdown at 100 uM after overnight incubation", "type": "functional, cell-based", "procedure,_shortened": "as §4"}}, "note": "pEC50: −log10 of the molar value. The source made the active and inactive calls. The rule behind the calls is not given here.", "data": [{"smiles": "C/C1=C\\CC[C@@]2(C)O[C@@H]2[C@H]2OC(=O)/C(=C/c3ccccc3Br)[C@@H]2CC1", "values": [{"measurement": "pEC50", "setting": "Oocyte [1]", "value": 5.22}, {"measurement": "Activity", "setting": "Oocyte [2]", "value": "Active"}, {"measurement": "inhibition of growth at 10 µM", "setting": "MCF7", "value": 24.3, "unit": "%"}, {"measurement": "Activity", "setting": "Xenopus [3]", "value": "Active"}, {"measurement": "inhibition of growth at 10 µM", "setting": "K562", "value": 28.1, "unit": "%"}, {"measurement": "inhibition of growth at 10 µM", "setting": "[4]", "value": 42.3, "unit": "%"}, {"measurement": "Activity", "setting": "Xenopus [5]", "value": "Active"}, {"measurement": "inhibition of growth at 10 µM", "setting": "HL-60(TB)", "value": 34.1, "unit": "%"}, {"measurement": "inhibition of growth at 10 µM", "setting": "[6]", "value": 21.3, "unit": "%"}, {"measurement": "inhibition of growth at 10 µM", "setting": "[7]", "value": 31.2, "unit": "%"}, {"measurement": "inhibition of growth at 10 µM", "setting": "CCRF-CEM", "value": 22.3, "unit": "%"}]}, {"smiles": "C/C1=C\\CC[C@@]2(C)O[C@@H]2[C@H]2OC(=O)/C(=C/c3ccc(N)cc3)[C@@H]2CC1", "values": [{"measurement": "inhibition", "setting": "Xenopus [8]", "value": "inactive"}, {"measurement": "inhibition", "setting": "Xenopus [9]", "value": "inactive"}, {"measurement": "inhibition", "setting": "Oocyte [10]", "value": "Active"}, {"measurement": "inhibition", "setting": "Oocyte [11]", "value": "Active"}, {"measurement": "inhibition of growth at 10 µM", "setting": "[4]", "value": 20.5, "unit": "%"}, {"measurement": "pEC50", "setting": "Oocyte [12]", "value": 5.30}, {"measurement": "inhibition of growth at 10 µM", "setting": "[7]", "value": 24.2, "unit": "%"}]}, {"smiles": "C[C@@]12CC/C=C(/CO)CC[C@@H]3/C(=C\\c4cccs4)C(=O)O[C@@H]3[C@@H]1O2", "values": [{"measurement": "Activity", "setting": "Oocyte [13]", "value": "Active"}]}, {"smiles": "C[C@@]12CC/C=C(/CO)CC[C@@H]3/C(=C\\c4ncc[nH]4)C(=O)O[C@@H]3[C@@H]1O2", "values": [{"measurement": "Activity", "setting": "Oocyte [13]", "value": "Active"}]}]}
